Assay: Phase I dose-escalation safety and tolerability: adverse events, DLTs, MTD
Type: in vivo, human
How it was run: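 Multicentre, open-label, dose-escalation study. A single oral dose on day 1 was followed one week later by continuous twice-daily dosing, starting at 10 mg. The first three cohorts got solution, later cohorts tablets. AEs were graded by CTC v3.0 from consent to 30 days after stopping. DLT: a CTC grade 3 AE, or a laboratory abnormality with clinical signs, within 42 days (extended from 35). MTD: last dose below the non-tolerated dose.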

[1] = 10 mg BID solution (n=5), CTCAE grade 1–2
[2] = 10 mg BID solution (n=5), CTCAE grade ⩾3
[3] = 20 mg BID solution (n=3), CTCAE grade 1–2
[4] = 20 mg BID solution (n=3), CTCAE grade ⩾3
[5] = 40 mg BID solution (n=6), CTCAE grade 1–2
[6] = 40 mg BID solution (n=6), CTCAE grade ⩾3
[7] = 40 mg BID tablet (n=7), CTCAE grade 1–2
[8] = 40 mg BID tablet (n=7), CTCAE grade ⩾3
[9] = 60 mg BID tablet (n=7), CTCAE grade 1–2
[10] = 60 mg BID tablet (n=7), CTCAE grade ⩾3

## COc1ccc(-c2ccc3c(N4CCOC[C@@H]4C)nc(N4CCOC[C@@H]4C)nc3n2)cc1CO [AZD8055]
[1]
  Fatigue: patients with AZD8055-related AE, n (%): 1 (20) %
  Hyperglycaemia: patients with AZD8055-related AE, n (%): 0%
  Increased ALT: patients with AZD8055-related AE, n (%): 1 (20) %
  Increased AST: patients with AZD8055-related AE, n (%): 1 (20) %
  Increased GGT: patients with AZD8055-related AE, n (%): 0%
  Nausea: patients with AZD8055-related AE, n (%): 2 (40) %
  Stomatitis: patients with AZD8055-related AE, n (%): 0%
[2]
  Fatigue: patients with AZD8055-related AE, n (%): 0%
  Hyperglycaemia: patients with AZD8055-related AE, n (%): 0%
  Increased ALT: patients with AZD8055-related AE, n (%): 0%
  Increased AST: patients with AZD8055-related AE, n (%): 0%
  Increased GGT: patients with AZD8055-related AE, n (%): 0%
  Nausea: patients with AZD8055-related AE, n (%): 0%
  Stomatitis: patients with AZD8055-related AE, n (%): 0%
[3]
  Fatigue: patients with AZD8055-related AE, n (%): 0%
  Hyperglycaemia: patients with AZD8055-related AE, n (%): 0%
  Increased ALT: patients with AZD8055-related AE, n (%): 0%
  Increased AST: patients with AZD8055-related AE, n (%): 0%
  Increased GGT: patients with AZD8055-related AE, n (%): 0%
  Nausea: patients with AZD8055-related AE, n (%): 1 (33) %
  Stomatitis: patients with AZD8055-related AE, n (%): 1 (33) %
[4]
  Fatigue: patients with AZD8055-related AE, n (%): 0%
  Hyperglycaemia: patients with AZD8055-related AE, n (%): 0%
  Increased ALT: patients with AZD8055-related AE, n (%): 1 (33) %
  Increased AST: patients with AZD8055-related AE, n (%): 1 (33) %
  Increased GGT: patients with AZD8055-related AE, n (%): 0%
  Nausea: patients with AZD8055-related AE, n (%): 0%
  Stomatitis: patients with AZD8055-related AE, n (%): 0%
40 mg BID solution
  Patients with DLT (grade 3 rise in transaminases): 1
[5]
  Fatigue: patients with AZD8055-related AE, n (%): 2 (33) %
  Hyperglycaemia: patients with AZD8055-related AE, n (%): 0%
  Increased ALT: patients with AZD8055-related AE, n (%): 0%
  Increased AST: patients with AZD8055-related AE, n (%): 0%
  Increased GGT: patients with AZD8055-related AE, n (%): 1 (17) %
  Nausea: patients with AZD8055-related AE, n (%): 0%
  Stomatitis: patients with AZD8055-related AE, n (%): 1 (17) %
[6]
  Fatigue: patients with AZD8055-related AE, n (%): 0%
  Hyperglycaemia: patients with AZD8055-related AE, n (%): 0%
  Increased ALT: patients with AZD8055-related AE, n (%): 1 (17) %
  Increased AST: patients with AZD8055-related AE, n (%): 1 (17) %
  Increased GGT: patients with AZD8055-related AE, n (%): 0%
  Nausea: patients with AZD8055-related AE, n (%): 0%
  Stomatitis: patients with AZD8055-related AE, n (%): 0%
[7]
  Fatigue: patients with AZD8055-related AE, n (%): 1 (14) %
  Hyperglycaemia: patients with AZD8055-related AE, n (%): 1 (14) %
  Increased ALT: patients with AZD8055-related AE, n (%): 0%
  Increased AST: patients with AZD8055-related AE, n (%): 0%
  Increased GGT: patients with AZD8055-related AE, n (%): 0%
  Nausea: patients with AZD8055-related AE, n (%): 1 (14) %
  Stomatitis: patients with AZD8055-related AE, n (%): 0%
[8]
  Fatigue: patients with AZD8055-related AE, n (%): 0%
  Hyperglycaemia: patients with AZD8055-related AE, n (%): 0%
  Increased ALT: patients with AZD8055-related AE, n (%): 1 (14) %
  Increased AST: patients with AZD8055-related AE, n (%): 0%
  Increased GGT: patients with AZD8055-related AE, n (%): 0%
  Nausea: patients with AZD8055-related AE, n (%): 0%
  Stomatitis: patients with AZD8055-related AE, n (%): 0%
[9]
  Fatigue: patients with AZD8055-related AE, n (%): 1 (14) %
  Hyperglycaemia: patients with AZD8055-related AE, n (%): 0%
  Increased ALT: patients with AZD8055-related AE, n (%): 1 (14) %
  Increased AST: patients with AZD8055-related AE, n (%): 1 (14) %
  Increased GGT: patients with AZD8055-related AE, n (%): 1 (14) %
  Nausea: patients with AZD8055-related AE, n (%): 0%
  Stomatitis: patients with AZD8055-related AE, n (%): 0%
[10]
  Fatigue: patients with AZD8055-related AE, n (%): 0%
  Hyperglycaemia: patients with AZD8055-related AE, n (%): 0%
  Increased ALT: patients with AZD8055-related AE, n (%): 0%

Reference: PMC3461162 (British Journal of Cancer, 2012)
